# Screens (PubChem BioAssay)
# RORA act: RORA (human) activation; AID 560; activation, % at 10 µM; CHO-K1 Gal4-RORA LBD luciferase reporter, luminescence; percent increase over mock-subtracted basal signal; hit rate 1.5% among 65,000;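 active = activation above the mean of all tested compounds plus 3 SD, cut at about 49% in these data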;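 note: 0% = DMSO-treated RORA cells and 100% = added signal equal to DMSO minus mock-transfected cells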
# Target sequence (P35398 whole entry, looked up, the tested form may be a part): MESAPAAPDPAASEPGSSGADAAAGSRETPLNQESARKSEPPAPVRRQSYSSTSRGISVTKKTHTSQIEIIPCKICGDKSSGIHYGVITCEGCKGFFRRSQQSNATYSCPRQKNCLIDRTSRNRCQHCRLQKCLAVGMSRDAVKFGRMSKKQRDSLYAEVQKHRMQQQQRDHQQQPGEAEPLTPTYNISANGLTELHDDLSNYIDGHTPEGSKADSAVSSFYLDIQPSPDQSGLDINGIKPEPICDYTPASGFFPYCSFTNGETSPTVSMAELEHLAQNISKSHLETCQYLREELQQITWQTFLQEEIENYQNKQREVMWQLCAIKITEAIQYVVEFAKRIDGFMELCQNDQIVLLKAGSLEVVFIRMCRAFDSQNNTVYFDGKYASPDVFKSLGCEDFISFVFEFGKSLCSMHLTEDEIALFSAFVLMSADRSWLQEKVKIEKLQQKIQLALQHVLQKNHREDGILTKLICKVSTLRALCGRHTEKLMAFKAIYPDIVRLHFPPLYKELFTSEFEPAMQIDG
# JNK3 inh: inhibitors of human JNK3 kinase; hit rate 0.61% among 60,000; AID 746; purified JNK3 kinase activity, HTS; P53779; inhibition, % at 8 µM; in the data active = inhibition above about 17%;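 note: 0% = DMSO and 100% = reference inhibitor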
# HEK293 NFkB inh: lowers PMA/ionomycin-induced NF-kB signal in HEK293 cells; hit rate 0.21% among 62,000; inhibition, % at 3 µM; HEK-293 NF-kB luciferase reporter, luminescence; AID 465;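 active = inhibition above the mean of all tested compounds plus 3 SD, cut at about 40% in these data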;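 note: 0% = stimulated DMSO wells and 100% = 10 µM reference inhibitor 5653914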
#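 System: NF-kB luciferase reporter HEK-293 cells | Replication: Single test | Control set: DMSO vs reference inhibitor | Evaluation: % inhibition | Schedule: 1 h pretreatment, 16 h stimulation, 37 °C | Probe or stimulus: PMA with ionomycin | Compound dosing: One dose, 3 µM | Detection: Luciferase luminescence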
# SF1 activator: activates the human nuclear receptor SF-1 | Q13285 | CHO-K1 Gal4-SF-1 LBD luciferase reporter; % increase over DMSO SF-1-specific signal | activation, % at 10 µM | hit rate 1.9% among 65,000 | AID 522;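 active = activation above the mean activation of all tested compounds plus 3 SD, cut at about 50% in these data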
#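 Material: Gal4–SF-1 LBD one-hybrid luciferase reporter in CHO-K1 cells | Amount: 4,000 cells per well | Compound dosing: 10 µM single point, 1% DMSO | Schedule: 20 h compound treatment, 37 °C | Measured by: SteadyLite luciferase luminescence | Evaluation: Percent activation versus DMSO | Control set: DMSO-treated SF-1-transfected cells as negative, DMSO-treated mock-transfected cells lacking SF-1 as background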
# D1 mod: allosterically modulates the human D1 dopamine receptor; AID 641; B-score at 10 µM; HEK293 D1, CRE-luciferase, dopamine EC30 potentiation; actives deviate in either direction; P21728; hit rate 5.9% among 58,000;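 active = luminescence count or its row- and column-corrected plate score outside the 99.7% band of the plate's sample wells, on either side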
# D1 PAM confirm: confirmation of human D1 dopamine receptor allosteric modulators | AID 642 | luminescence at 10 µM | shares compounds with D1 mod | HEK293 D1 CRE-luciferase, dopamine EC30 potentiation; active compounds read high | hit rate 88% among 2,200;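 active = luminescence in either of two replicates above the same-plate mean plus 3 SD of the low-dose dopamine control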
# D1 ag no DA: secondary test of D1 modulators: activity without dopamine; shares compounds with D1 mod; HEK293 D1 CRE-luciferase, luminescence, no dopamine; active compounds read high; luminescence at 10 µM; hit rate 0.8% among 1,900; in the data active = luminescence above about 3900
# Isoprot counter: counter-screen for D1 modulators: isoproterenol response in HEK293 cells; HEK293 D1 CRE-luciferase, isoproterenol EC30 counter-screen; AID 647; hit rate 63% among 2,200; shares compounds with D1 mod; calls only at 10 µM;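 active = luminescence in either replicate above plate mean of wells with a partly effective reference agonist dose plus 3 SD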;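 note: isoproterenol raises cAMP through native beta-adrenoceptor Gs so signal bypasses D1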
# * marks the source's active call; other numbers are inactive results; i = inactive; . = not tested or not shown; + = active, no number. Compounds with a hit are over-represented: about 7.9% of the library has one in this group of screens.
SMILES,RORA act,JNK3 inh,HEK293 NFkB inh,SF1 activator,D1 mod,D1 PAM confirm,D1 ag no DA,Isoprot counter
COc1ccc(-c2noc(CCC(=O)Nc3cc(OC)ccc3OC)n2)cc1,-20,.,18,-19,0.16,.,.,.
Nc1nc(CSc2ccccn2)nc(Nc2ccccc2)n1,24,.,-38,58*,3.6*,10684*,.,+
COC(=O)C(C)Sc1nc2c(c(=O)[nH]c(=O)n2C)n1CCCc1ccccc1 (stereo not given),5,5,4,-13,4.7*,8864*,1724,+
COc1ccc(Cl)cc1C(=O)CSc1nnnn1C1CCCC1,-18,-2,-3,-5,2.8*,6668*,1592,i
CCN1C(=O)c2c(C)nc3ccccc3c2C1=O,-11,-1,-4,-10,16*,15840*,1572,+
CCNc1nc(SC(C)C(=O)OC)nc(N2CCOCC2)n1 (stereo not given),-6,.,1,6,7*,16348*,1712,+
CCN(CC)c1nc(N)c2c(N)nc3c(c2c1C#N)CC(c1ccccc1)O3 (stereo not given),-21,-4,6,14,3.6*,6688*,1392,i
CCCOC(=O)/C(C(N)=NCc1ccccc1)=C(\O)OCCC,-24,-8,26,15,-0.061,.,.,.
CCn1c(-c2ccsc2)nc2c1c(=O)[nH]c(=O)n2Cc1ccccc1,-8,1,27,0,6.3*,16576*,1684,+
CSc1ccc(C2C(C#N)=C(N)N(c3ccccc3)C3=C2C(=O)CCC3)cc1 (stereo not given),-7,.,24,-14,2.6*,10676*,1648,i
O=C(NCC1CCCO1)C1CCC(CNS(=O)(=O)c2ccccc2)CC1 (stereo not given),-2,-3,16,5,-0.44,.,.,.
CCOc1ccc(C2CC(=O)NC(SCC(=O)OC)=C2C#N)cc1 (stereo not given),4,-4,16,-14,1.2,.,.,.
COc1nc(Nc2ccc(O)cc2)nc(OC(C(F)(F)F)C(F)(F)F)n1,-11,-5,13,-8,6.2*,13552*,.,+
Cc1cccn2c(=O)c3cc(C(=O)NC(C)c4ccccc4)c(=N)n(CCCn4ccnc4)c3nc12 (stereo not given),3,-4,20,-6,0.75,.,.,.
CC(=O)OCC1OC(c2ccccc2)C(OC(C)=O)C(OC(C)=O)C1OC(C)=O (stereo not given),-25,4,12,4,3.1*,9036*,1700,i
COC(=O)c1[nH]cnc1C(=O)c1ccccc1,-12,5,4,0,0.45,.,.,.
Cc1[nH]c(=O)[nH]c(=O)c1S(=O)(=O)N1CCCC1,-16,-6,.,0,.,.,.,.
O=C1Nc2ccccc2OC1CC(=O)N1CCN(c2cccc(C(F)(F)F)c2)CC1 (stereo not given),6,5,7,-7,-0.13,.,.,.
CCOc1ccc(CCNS(=O)(=O)c2cnc[nH]2)cc1OCC,-11,5,15,9,25*,24048*,.,+
CCOc1cc(S(=O)(=O)NCc2ccccc2)ccc1F,3,-2,12,15,1.5,.,.,.
Cn1c(-c2ccc(CN3CCCCC3)o2)nc2ccccc21,28,-6,-4,35,-0.47,.,.,.
COc1ccc(-c2cc(C(F)(F)F)nc(SCC(=O)N3CC(C)OC(C)C3)n2)cc1OC (stereo not given),-1,-11,2,-8,6.2*,18852*,1628,+
COc1ccc(-c2nnn(CC(=O)c3ccccc3)n2)cc1OC,-4,.,-6,4,-0.49,.,.,.
NC(=O)c1cc2ccc(O)cc2oc1=Nc1ccccc1,32,4,2,17,5.1*,5036,1960,i
O=C(CCCc1nc2ccccc2s1)N1CCN(S(=O)(=O)c2cccs2)CC1,-19,-3,24,-7,4.2*,8136*,1520,i
SMILES,RORA act,JNK3 inh,HEK293 NFkB inh,SF1 activator,D1 mod,D1 PAM confirm,D1 ag no DA,Isoprot counter
CN=C1SC(CC(=O)Nc2sc(C)c(C)c2C(=O)OC)C(=O)N1C (stereo not given),-15,1,10,-3,3.4*,8820*,1856,+
CSc1nnc(-c2ccco2)c(-c2ccco2)n1,-18,0,10,-17,4.2*,10584*,.,+
COc1ccc(NS(=O)(=O)c2cc(OC)ccc2NC(=O)c2cc(C)oc2C)cc1,20,4,38,0,-0.19,.,.,.
O=C(NCCCNC(=O)C(F)(F)C(F)F)C(F)(F)C(F)F,22,-3,8,1,-0.49,.,.,.
Cc1cccc(NC(=O)c2sc3nc(-c4ccccc4)cn3c2C)n1,32,-2,8,11,0.14,.,.,.
Cn1c(=O)[nH]c(=O)c2c1nc(Sc1ncccn1)n2CCCc1ccccc1,-12,.,5,-5,9.6*,18924*,1792,+
COc1ccc(C2C=C(c3ccc(Br)s3)Nc3ncnn32)cc1OC (stereo not given),-13,-3,21,-22,-0.075,.,.,.
CC1=C(C(=O)OCC2CCCO2)C(c2ccccc2)NC(=O)N1 (stereo not given),14,-8,15,-14,0.37,.,.,.
COc1ccc(C(=O)N2CCC(C(=O)NCc3ccccn3)CC2)cc1,-14,9,12,-6,-0.071,.,.,.
Cc1cc(C)n2nc3nc(N4CCCC4)nc(-c4ccccc4)c3c2n1,-18,1,11,-12,4.8*,7140*,1568,+
CNc1nc(C)nc(-c2ccccc2O)n1,14,3,10,35,9.1*,23276*,1644,+
Cc1ccc(-n2nc3c(c2NC(=O)c2ccc(Br)o2)CSC3)c(C)c1,-8,.,23,-3,4.8*,5856,1520,i
COC(=O)c1ccccc1NC(=O)c1ccc2c(c1)OCCO2,-4,-2,6,-2,3.9*,11420*,1512,i
CSc1oc(-c2ccco2)nc1S(=O)(=O)c1ccc(Br)cc1,-15,1,6,-9,4*,15096*,1696,i
O=C(O)c1ccccc1SC1CC(=O)N(C2CCCCC2)C1=O (stereo not given),-2,-4,10,2,3.9*,6536,1600,i
COc1ccc2c(Cl)c(-c3nnc(SCC(N)=O)n3C)sc2c1,28,-1,10,-11,0.028,.,.,.
Clc1ccc(Cn2ncc3c(N4CCCCC4)ncnc32)cc1,-11,-3,-2,10,0.12,.,.,.
CC(C)c1ccc(OCc2nc(-c3ccccn3)no2)c(Br)c1,20,-2,-40,28,-2,.,.,.
